Where “and” joins values, the source holds several entries; their conditions need not be identical. Identical values can stand only once.
Key:
Mus musculus [1] = test: In vivo evaluation of percent increase in life span (ILS) against P388 lymphocytic leukemia in infected CD2F1 male mice and at 20 dose mg/kg; format: functional
Summary of the method: (§1)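 P388 lymphocytic leukemia (10⁶ cells) transplanted into male CD2F1 (CDF1) mice, with intraperitoneal treatment once daily for 9 days following the day of transplantation. Groups of 6. Survival days of treated (T) and control (C) mice were compared, and %ILS was calculated as [(T−C)/C]100.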

Mus musculus [2] = test: In vivo evaluation of 30 day survival against P388 lymphocytic leukemia in CD2F1 male mice at dose 10 mg/kg; out of 6 mice; format: functional
Summary of the method: (§2)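 CD2F1 (CDF1) male mice transplanted with 10⁶ P388 lymphocytic leukemia cells, then dosed intraperitoneally once daily for 9 days starting after the day of transplantation. Groups of 6 mice. Read-out is the number of mice alive at 30 days over the total per group.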

Mus musculus [3] = test: (§3) In vivo evaluation of 30 day survival against P388 lymphocytic leukemia in CD2F1 male mice at dose 20 mg/kg; out of 6 mice; format: functional; summary of the method: as §2
Mus musculus [4] = test: In vivo evaluation of percent increase in life span (ILS) against P388 lymphocytic leukemia in infected CD2F1 male mice and at 10 dose mg/kg; format: functional; summary of the method: as §1
Mus musculus [5] = test: In vivo evaluation of 30 day survival against P388 lymphocytic leukemia in CD2F1 male mice at dose 25 mg/kg; out of 6 mice; format: functional; summary of the method: as §2
Mus musculus [6] = test: In vivo evaluation of percent increase in life span (ILS) against P388 lymphocytic leukemia in infected CD2F1 male mice and at 25 dose mg/kg; format: functional; summary of the method: as §1
Mus musculus [7] = test: (§4) In vivo evaluation of 30 day survival against P388 lymphocytic leukemia in CD2F1 male mice at dose 15 mg/kg; out of 6 mice; format: functional; summary of the method: as §2
Mus musculus [8] = test: In vivo evaluation of percent increase in life span (ILS) against P388 lymphocytic leukemia in infected CD2F1 male mice and at 15 dose mg/kg; format: functional; summary of the method: as §1
Mus musculus [9] = test: as §4; format: functional; summary of the method: as §2; remark: listed apart in the source
Mus musculus [10] = test: In vivo evaluation of 30 day survival against P388 lymphocytic leukemia in CD2F1 male mice at dose 6 mg/kg; out of 6 mice; format: functional; summary of the method: as §2
Mus musculus [11] = test: In vivo evaluation of percent increase in life span (ILS) against P388 lymphocytic leukemia in infected CD2F1 male mice and at 12 dose mg/kg; format: functional; summary of the method: as §1
Mus musculus [12] = test: In vivo evaluation of 30 day survival against P388 lymphocytic leukemia in CD2F1 male mice at dose 12 mg/kg; out of 6 mice; format: functional; summary of the method: as §2
Mus musculus [13] = test: In vivo evaluation of percent increase in life span (ILS) against P388 lymphocytic leukemia in infected CD2F1 male mice and at 6 dose mg/kg; format: functional; summary of the method: as §1
Mus musculus [14] = test: (§5) In vivo evaluation of percent increase in life span (ILS) against P388 lymphocytic leukemia in infected CD2F1 male mice and at 80 dose mg/kg; format: functional; summary of the method: as §1
Mus musculus [15] = test: (§6) In vivo evaluation of 30 day survival against P388 lymphocytic leukemia in CD2F1 male mice at dose 80 mg/kg; out of 6 mice; format: functional; summary of the method: as §2
Mus musculus [16] = test: (§7) In vivo evaluation of 30 day survival against P388 lymphocytic leukemia in CD2F1 male mice at dose 160 mg/kg; out of 6 mice; format: functional; summary of the method: as §2
Mus musculus [17] = test: In vivo evaluation of percent increase in life span (ILS) against P388 lymphocytic leukemia in infected CD2F1 male mice and at 160 dose mg/kg; format: functional; summary of the method: as §1
Mus musculus [18] = test: In vivo evaluation of percent increase in life span (ILS) against P388 lymphocytic leukemia in infected CD2F1 male mice and at 30 dose mg/kg; format: functional; summary of the method: as §1
Mus musculus [19] = test: In vivo evaluation of 30 day survival against P388 lymphocytic leukemia in CD2F1 male mice at dose 30 mg/kg; out of 6 mice; format: functional; summary of the method: as §2
Mus musculus [20] = test: In vivo evaluation of percent increase in life span (ILS) against P388 lymphocytic leukemia in infected CD2F1 male mice and at 40 dose mg/kg; format: functional; summary of the method: as §1
Mus musculus [21] = test: (§8) In vivo evaluation of 30 day survival against P388 lymphocytic leukemia in CD2F1 male mice at dose 40 mg/kg; out of 6 mice; format: functional; summary of the method: as §2
Mus musculus [22] = test: In vivo evaluation of percent increase in life span (ILS) against P388 lymphocytic leukemia in infected CD2F1 male mice and at dose mg/kg; format: functional; summary of the method: as §1
Mus musculus [23] = test: as §3; format: functional; summary of the method: as §2; remark: listed apart in the source
Mus musculus [24] = test: In vivo evaluation of 30 day survival against P388 lymphocytic leukemia in CD2F1 male mice at dose 7.5 mg/kg; out of 6 mice; format: functional; summary of the method: as §2
Mus musculus [25] = test: as §7; format: functional, organism-based; parameters: dose 160 mg/kg; summary of the method: as §2
Mus musculus [26] = test: as §8; format: functional, organism-based; parameters: dose 40 mg/kg; summary of the method: as §2
Mus musculus [27] = test: as §5; format: functional, organism-based; summary of the method: as §1
Mus musculus [28] = test: as §6; format: functional, organism-based; parameters: dose 80 mg/kg; summary of the method: as §2
Mus musculus [29] = test: as §3; format: functional, organism-based; parameters: dose 20 mg/kg; summary of the method: as §2
Mus musculus [30] = test: In vivo evaluation of 30 day survival against P388 lymphocytic leukemia in CD2F1 male mice at dose mg/kg; out of 6 mice; format: functional; summary of the method: as §2
Mus musculus [31] = test: In vivo evaluation of percent increase in life span (ILS) against P388 lymphocytic leukemia in infected CD2F1 male mice and at 3 dose mg/kg; format: functional; summary of the method: as §1
Mus musculus [32] = test: In vivo evaluation of percent increase in life span (ILS) against P388 lymphocytic leukemia in infected CD2F1 male mice and at dose; format: functional; summary of the method: as §1

CC1(C)CC(NP(=S)(N2CC2)N2CC2)CC(C)(C)N1[O]
ILS (Mus musculus [1]): 52% | 30 day survival / total (Mus musculus [2]): 0 | 30 day survival / total (Mus musculus [3]): 0 | ILS (Mus musculus [4]): 34% | 30 day survival / total (Mus musculus [5]): 0 | ILS (Mus musculus [6]): 96%

CC1(C)CC(OP(=O)(N2CC2)N2CC2)CC(C)(C)N1[O]
30 day survival / total (Mus musculus [2]): 0 | 30 day survival / total (Mus musculus [7]): 0 | ILS (Mus musculus [4]): 29% | ILS (Mus musculus [8]): 5%

CC1(C)CC(OP(=S)(N2CC2)N2CC2)CC(C)(C)N1[O]
30 day survival / total (Mus musculus [9]): 0 | 30 day survival / total (Mus musculus [10]): 0 | ILS (Mus musculus [8]): -8% | ILS (Mus musculus [11]): 103% | 30 day survival / total (Mus musculus [12]): 1 | ILS (Mus musculus [13]): 45%

CC1(C)CC(OP(=S)(NCCCl)NCCCl)CC(C)(C)N1O
ILS (Mus musculus [14]): 15% | 30 day survival / total (Mus musculus [15]): 0 | 30 day survival / total (Mus musculus [16]): 0 | ILS (Mus musculus [17]): 33%

CC1(C)CC(OC(=O)NP(=O)(N2CC2)N2CC2)CC(C)(C)N1O
30 day survival / total (Mus musculus [9]): 0 | ILS (Mus musculus [18]): 48% | ILS (Mus musculus [8]): 25% | 30 day survival / total (Mus musculus [19]): 0

CC1(C)CC(NP(=S)(N2CC2)N2CC2)CC(C)(C)N1
ILS (Mus musculus [18]): 41% | ILS (Mus musculus [20]): 88% | 30 day survival / total (Mus musculus [19]): 0 | 30 day survival / total (Mus musculus [21]): 0

CN(C1CC(C)(C)NC(C)(C)C1)P(=S)(N1CC1)N1CC1
30 day survival / total (Mus musculus [9]): 0 | 30 day survival / total (Mus musculus [2]): 0 | ILS (Mus musculus [4]): 20% | ILS (Mus musculus [8]): 33%

CN(C1CC(C)(C)N([O])C(C)(C)C1)P(=S)(N1CC1)N1CC1
ILS (Mus musculus [22]): 27% and 16% | 30 day survival / total (Mus musculus [7]): 0 | 30 day survival / total (Mus musculus [23]): 0

CC1(C)CC(OC(=O)NP(=O)(N2CC2)N2CC2)CC(C)(C)N1[O]
ILS (Mus musculus [18]): 81% | ILS (Mus musculus [8]): 42%

CC1(C)CC(OP(=S)(N2CC2)N2CC2)CC(C)(C)N1O
30 day survival / total (Mus musculus [9]): 0 | 30 day survival / total (Mus musculus [3]): 0 | 30 day survival / total (Mus musculus [24]): 0

CN(C1CC(C)(C)N(O)C(C)(C)C1)P(=S)(N1CC1)N1CC1
ILS (Mus musculus [1]): 4% | 30 day survival / total (Mus musculus [9]): 0 | 30 day survival / total (Mus musculus [3]): 0

CC1(C)CC(NP(=S)(N2CC2)N2CC2)CC(C)(C)N1O
30 day survival / total (Mus musculus [9]): 0 | 30 day survival / total (Mus musculus [2]): 0 | ILS (Mus musculus [4]): 25% | ILS (Mus musculus [8]): 34%

CC1(C)CC(OP(=S)(NCCCl)NCCCl)CC(C)(C)N1[O]
30 day survival / total (Mus musculus [25]): 0 | 30 day survival / total (Mus musculus [26]): 0 | ILS (Mus musculus [20]): 17% and 13% | ILS (Mus musculus [27]): 30% | 30 day survival / total (Mus musculus [23]): 0 | 30 day survival / total (Mus musculus [28]): 0 | ILS (Mus musculus [17]): 44%

CN(C1CC(C)(C)N([O])C(C)(C)C1)P(=S)(NCCCl)N1CC1 (centres undefined)
30 day survival / total (Mus musculus [7]): 0 | 30 day survival / total (Mus musculus [29]): 0 | ILS (Mus musculus [4]): 13% | ILS (Mus musculus [8]): 20%

S=P(N1CC1)(N1CC1)N1CC1 [THIOTEPA]
30 day survival / total (Mus musculus [30]): 0 | ILS (Mus musculus [31]): 83% | ILS (Mus musculus [13]): 141%

CC1(C)CC(OP(=O)(N2CC2)N2CC2)CC(C)(C)N1O
30 day survival / total (Mus musculus [9]): 0 | 30 day survival / total (Mus musculus [2]): 0 | ILS (Mus musculus [32]): -2% and 23%

Source: ChEMBL document CHEMBL1122745, “In the search for new anticancer drugs. 9. Synthesis and anticancer activity of spin-labeled analogues of N,N:N',N':N",N"-Tri-1,2-ethanediylphosphoric triamide and N,N:N',N':N",N"-tri-1,2-ethanediylphosphorothioic triamide” (1984)
